Source: ChEMBL document CHEMBL1145301, “Synthesis and study of anti-inflammatory activity of some novel cyclophane amides” (2006)

How the values were obtained:
Type in all cases: functional, Erythrocyte
[1] = Antiinflammatory activity assessed as prevention of hypotonicity-induced lysis of human RBC at 100 ug/ml
Outline: (§1)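 Human blood spun at 1500 rpm; packed cells washed in isotonic NaCl (0.85%, pH 7.2) and resuspended 10% v/v. Mixture: compound, 1 ml phosphate buffer (0.15 M, pH 7.4), 2 ml hypotonic NaCl (0.36%), 0.5 ml cell suspension; control used distilled water instead of hypotonic saline. Incubated 37 °C, 30 min, centrifuged; supernatant hemoglobin read at 500 nm.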

[2] = Antiinflammatory activity assessed as prevention of hypotonicity-induced lysis of human RBC at 10 ug/ml; outline: as §1
[3] = Antiinflammatory activity assessed as prevention of hypotonicity-induced lysis of human RBC at 50 ug/ml; outline: as §1
[4] = Antiinflammatory activity assessed as prevention of hypotonicity-induced lysis of human RBC at 200 ug/ml; outline: as §1

Compound | Activity [1] [%] | Activity [2] [%] | Activity [3] [%] | Activity [4] [%]
O=C1CSc2ccccc2NC(=O)c2ccccc2OCc2ccccc2COc2ccccc2C(=O)Nc2ccccc2SCC(=O)Nc2ccccc2N1 | 48.72 | 40.53 | 42.6 | 49.65
Cc1cc2c(cc1C)COc1ccccc1C(=O)Nc1ccccc1SCc1ccc(cc1)-c1ccc(cc1)CSc1ccccc1NC(=O)c1ccccc1OC2 | 89.67 | 65.17 | 82.43 | 91
Cc1cc2c(cc1C)COc1ccccc1C(=O)Nc1ccccc1SCCOc1ccc(cc1)NC(=O)c1ccccc1OC2 | 50.25 | 44.28 | 45.63 | 51.27
Cc1cc2c(cc1C)COc1ccccc1C(=O)Nc1ccccc1SCc1ccc(cc1)-c1cccc(c1)-c1ccc(cc1)CSc1ccccc1NC(=O)c1ccccc1OC2 | 51.42 | 48.27 | 49.37 | 54.14
C[C@]12C=CC(=O)C=C1CC[C@@H]1[C@@H]2[C@@H](O)C[C@@]2(C)[C@H]1CC[C@]2(O)C(=O)CO [PREDNISOLONE] | 86.37 |  | 59.34 | 
Cc1cc2c(cc1C)COc1ccccc1C(=O)Nc1ccccc1SCc1ccc(cc1)NC(=O)c1ccccc1OC2 | 56.04 | 50.31 | 52.27 | 60.86
Cc1cc2c(cc1C)COc1ccccc1C(=O)N(c1ccccc1)CCNC(=O)COc1ccccc1OCC(=O)NCCN(c1ccccc1)C(=O)c1ccccc1OC2 | 45.25 | 38.84 | 41.72 | 47.97
